The values that follow come from ChEMBL document CHEMBL1154621, “Structure-based design of DevR inhibitor active against nonreplicating Mycobacterium tuberculosis” (J Med Chem, 2009).

Active and inactive are the calls of the source. The calls are words filed in the database; no cut-off is given here.

One may read the IC50 as the concentration that inhibits the measured activity by half. A word on the inhibition: it is the relative decrease from the control value, in per cent. High values mean a response far below the control, low ones a response near the control.

Experiment [1] concerns the target T1, DNA-binding transcriptional activator DevR/DosR (Mycobacterium tuberculosis, UniProt P9WMF9). As to the kind of experiment: Inhibition of DevR region-dependent Rv3134c promoter activity in Mycobacterium tuberculosis H37Rv after 48 hrs by GFP reporter gene assay. In a few lines:
(§1)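 H37Rv carrying DevR-regulated promoter-gfp plasmids, grown in Dubos/Tween/ADC medium to OD595 ~0.4 and diluted to OD ~0.05. Exposed to 2-fold serial compound dilutions from DMSO stocks for 48 h at 37 °C. Fluorescence corrected for vector and compound background. Percent inhibition = [1 - RFUcompound/RFUDMSO] × 100; mean ± SD of three experiments, each in triplicate wells.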
A general note: In a reporter assay the amount or activity of a reporter protein is the signal.

Experiment [2] has as its target T1, DNA-binding transcriptional activator DevR/DosR. Description: Inhibition of Mycobacterium tuberculosis phosphorylated DevR binding to fdxA promoter DNA after 10 mins by EMSA. In a few lines:
(§2)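 N-terminal GST-tagged DevR was phosphorylated with acetyl phosphate; DevR~P (1 μM final) was preincubated 10 min at 30 °C with or without compound. ~2 ng 32P end-labelled fdxA promoter PCR probe was added and incubated 30 min on ice in binding buffer. Complexes resolved by gel electrophoresis.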

Experiment [3] addresses DNA-binding transcriptional activator DevR/DosR (Mycobacterium tuberculosis) (UniProt P9WMF9). As to the kind of experiment: Inhibition of DevR region-dependent Rv3134c promoter activity in Mycobacterium tuberculosis H37Rv at 250 uM after 48 hrs by GFP reporter gene assay. In a few lines: as §1
Experiment [4] has the same target. Description: Inhibition of Mycobacterium tuberculosis phosphorylated DevR binding to fdxA promoter DNA at 250 uM after 10 mins by EMSA. In a few lines: as §2
Experiment [5] has as its system Mycobacterium tuberculosis. As to the kind of experiment: Inhibition of constitutive sigA promoter activity in Mycobacterium tuberculosis H37Rv. The format is functional, organism-based. In a few lines: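 Strains carrying Rv3134c or sigA promoter-gfp were grown in 7H9/Tween/ADC to OD595 ~0.40. Washed twice with PBS, resuspended in PBS (starved) or medium, and diluted to OD595 ~0.02. 1 mL aliquots incubated; 200 μL samples taken weekly to measure GFP fluorescence.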

For experiment [6], the system named is Mycobacterium tuberculosis. As to the kind of experiment: Antimycobacterial activity against 30 day old non-replicating dormant cultures of Mycobacterium tuberculosis H37Rv assessed as revival of bacterial viability exposed for 11 days measured after 30 days post exposure by resazurin reduction assay. Type of experiment: functional, organism-based. In a few lines: (§3)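 Hypoxic cultures were pelleted at 11000g at the end of exposure (30 days if compound was given on day 0, 41 days if given on day 30). Washed and resuspended in 4 mL 7H9 with 5% OADC and 0.1% Tween-80. Grown aerobically at 190 rpm, 37 °C. Aliquots taken every 5 days; recovery read by resazurin reduction and OD595, scored 1-40 with day 0 = 1.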

The subject of experiment [7] is Mycobacterium tuberculosis. Description: Antimycobacterial activity against 30 day old non-replicating dormant cultures of Mycobacterium tuberculosis H37Rv assessed as reduction of bacterial viability measured after 11 days by resazurin reduction assay. The format is functional, organism-based. In a few lines:
(§4)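 H37Rv grown in Dubos medium to OD595 ~0.4, diluted to OD595 0.003; 2 mL aliquots held static in sealed 4 mL tubes for 30 days until hypoxic. Compounds added to these dormant cultures for a further 11 days. Metronidazole and isoniazid were controls. Read by CFU plating of aliquots, then resazurin 0.02% plus Tween-80 20% injected, overnight incubation, resazurin reduction (HyRRA).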

Experiment [8] concerns the target DNA-binding transcriptional activator DevR/DosR (Mycobacterium tuberculosis) (UniProt P9WMF9). As to the kind of experiment: Inhibition of Mycobacterium tuberculosis phosphorylated DevR binding to fdxA promoter DNA at 500 uM after 10 mins by EMSA. In a few lines:
as §2

The test system of experiment [9] is Mycobacterium tuberculosis. Description: Antimycobacterial activity against aerobic Mycobacterium tuberculosis H37Rv by resazurin reduction based REMA assay. The format is functional, organism-based. In a few lines: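 Aerobic H37Rv exposed to compounds in triplicate cultures for 7 days. Then 0.02% resazurin and 20% Tween-80 added; after 48 h, blue-to-pink colour change read, with fluorescence at excitation 530 nm, emission 590 nm.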

In experiment [10] the target is DNA-binding transcriptional activator DevR/DosR (Mycobacterium tuberculosis) (UniProt P9WMF9). Description: Inhibition of Mycobacterium tuberculosis phosphorylated DevR binding to fdxA promoter DNA added before DevR phosphorylation by EMSA.
For experiment [11], the system named is Mycobacterium tuberculosis. As to the kind of experiment: Antimycobacterial activity against hypoxic dormant cultures of Mycobacterium tuberculosis H37Rv assessed as reduction of bacterial viability at 131 ug/mL administered on day 0 into hypoxic tubes measured after 30 days by resazurin reduction assay. Type of experiment: functional. In a few lines:
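H37Rv in Dubos medium at OD595 0.003; 2 mL aliquots in sealed 4 mL tubes held static, compound injected on day 0. Incubated until methylene blue decolorized (anaerobiosis, ~30 days). CFU plating of aliquots, then resazurin 0.02% and Tween-80 20% injected, overnight incubation, viability by resazurin reduction (HyRRA). DMSO control matched.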
In general terms: Resazurin is reduced to fluorescent resorufin, in cell work by metabolically active cells.

The target in experiment [12] is T1, DNA-binding transcriptional activator DevR/DosR. Description: Inhibition of DevR region-dependent hspX promoter activity in Mycobacterium tuberculosis H37Rv after 48 hrs by GFP reporter gene assay. In a few lines: as §1
In experiment [13] the target is DNA-binding transcriptional activator DevR/DosR (Mycobacterium tuberculosis) (UniProt P9WMF9). As to the kind of experiment: Inhibition of Mycobacterium tuberculosis phosphorylated DevR binding to fdxA promoter DNA added after DevR phosphorylation by EMSA.
The subject of experiment [14] is Mycobacterium tuberculosis. Description: Antimycobacterial activity against hypoxic dormant cultures of Mycobacterium tuberculosis H37Rv assessed as revival of bacterial viability at 131 ug/mL administered on day 0 into hypoxic tubes measured after 30 days under hypoxic conditions by resazurin reduction assay. Type of experiment: functional, organism-based. In a few lines:
as §3

In experiment [15] the test system is Mycobacterium tuberculosis. As to the kind of experiment: Antimycobacterial activity against nutrient starvation-induced dormant Mycobacterium tuberculosis H37Rv expressing Rv3134c/sigA promoter driven GFP reporter genes. Type of experiment: functional, organism-based.
Experiment [16] deals with T1, DNA-binding transcriptional activator DevR/DosR. Description: Inhibition of DevR region-dependent narK2 promoter activity in Mycobacterium tuberculosis H37Rv after 48 hrs by GFP reporter gene assay. In a few lines: as §1
For experiment [17], the system named is Mycobacterium tuberculosis. Description: Antimycobacterial activity against 30 day old non-replicating dormant cultures of Mycobacterium tuberculosis H37Rv assessed as reduction of bacterial viability at 131 ug/mL measured after 11 days by resazurin reduction assay. Type of experiment: functional, organism-based. In a few lines: as §4
Experiment [18] concerns Mycobacterium tuberculosis. Description: Antimycobacterial activity against 30 day old non-replicating dormant cultures of Mycobacterium tuberculosis H37Rv assessed as revival of bacterial viability at 131 ug/mL exposed for 11 days measured after 30 days post exposure by resazurin reduction assay. Type of experiment: functional, organism-based. In a few lines: as §3
Experiment [19] deals with DNA-binding protein HupB (Mycobacterium tuberculosis (strain ATCC 25177 / H37Ra)) (UniProt A5U6Z7). As to the kind of experiment: Inhibition of Mycobacterium tuberculosis HupB binding to fdxA promoter DNA at 500 uM by EMSA. In a few lines:
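Purified HupB protein incubated with compound, then ~2 ng 32P-labelled fdxA promoter probe added for 30 min on ice in binding buffer. Complexes resolved by gel shift electrophoresis against positive and negative controls.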
(In general: Mobility shift assays separate free from complexed probe on a gel.)

T1 sequence (P9WMF9 whole entry): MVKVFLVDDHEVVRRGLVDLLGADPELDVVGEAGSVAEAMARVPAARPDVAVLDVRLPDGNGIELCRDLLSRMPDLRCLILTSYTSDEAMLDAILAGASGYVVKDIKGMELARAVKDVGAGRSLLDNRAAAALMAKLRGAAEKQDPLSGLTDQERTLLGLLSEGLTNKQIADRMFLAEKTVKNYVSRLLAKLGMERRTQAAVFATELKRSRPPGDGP
DNA-binding transcriptional activator DevR/DosR (Mycobacterium tuberculosis), sequence (P9WMF9 whole entry): as above
DNA-binding protein HupB (Mycobacterium tuberculosis (strain ATCC 25177 / H37Ra)), sequence (A5U6Z7 whole entry): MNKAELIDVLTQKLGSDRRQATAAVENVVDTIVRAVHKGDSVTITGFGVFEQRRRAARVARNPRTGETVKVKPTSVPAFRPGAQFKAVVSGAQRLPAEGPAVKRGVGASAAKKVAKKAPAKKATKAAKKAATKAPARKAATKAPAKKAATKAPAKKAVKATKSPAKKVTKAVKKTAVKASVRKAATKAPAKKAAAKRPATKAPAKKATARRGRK

Consider `COC(=O)c1ccc(Cl)c(NC(=O)c2ccc(CN3CCOCC3)cc2)c1`, for which the IC50 result in experiment [1] and in experiment [2] was “Not Active” each time.

For `COc1cc(NC(=O)CCc2ccc(OCc3ccc(Cl)cc3)c(OC)c2)c(OC)cc1Cl`, the IC50 in [1] (read-out: IC50 (converted)) was 249 µM; in experiment [2] (read-out: IC50 (converted)), 295 µM. In experiment [3], this compound yielded an inhibition of 50%. The result in experiment [4] and in experiment [5] was Active.

Regarding `COc1cc(Br)cc(/C=C2/SC(Nc3cccc(C(=O)O)c3)=NC2=O)c1O`, the IC50 entry in experiment [1] and in [2] was “Not Active” each time.

Take `Cc1cc(=O)[nH]c2sc(C(=O)c3ccc(Br)cc3)c(N)c12`: the IC50 entry in experiment [1] and in [2] was “Not Active” throughout.

With `Nc1nc2c(nc(Br)n2[C@H]2O[C@H](CO)[C@@H](O)[C@@H]2O)c(=O)[nH]1`, the IC50 entry in experiment [1] and in experiment [2] was “Not Active” throughout.

For `COc1cc(NC(=O)c2cc3ccccc3o2)ccc1NC(=O)c1ccccc1Cl`, the IC50 is 300 µM in experiment [1] (read-out: IC50 (converted)) and 200 µM in experiment [2] (read-out: IC50 (converted)). Further, the inhibition in experiment [3] is 30%. Moreover, the outcome in [4] and in experiment [5] was Active.

Regarding `O=c1[nH]cc(/N=C/c2cc([N+](=O)[O-])ccc2O)c(=O)[nH]1`, the IC50 entry in [1] and in experiment [2] was “Not Active” in each case.

Take `Cc1ncc([N+](=O)[O-])n1CCO`: the outcome in experiment [6] and in experiment [7] was Active.

Turning to `NNC(=O)c1ccncc1`, the outcome in experiment [6] and in [7] was inactive.

Regarding `C=CCc1cc(/C=C2\NC(=O)N(c3ccccc3F)C2=O)cc(OCC)c1O`, the IC50 was 311 µM in experiment [1] (read-out: IC50 (converted)) and 259 µM in experiment [2] (read-out: IC50 (converted)). The inhibition in experiment [3] worked out at 30%; in experiment [8], 100%. Besides, the result in experiment [5] was Active.

As for `COc1cc(C(=O)NCC(=O)NN)cc(OC)c1OC`, the IC50 result in experiment [1] and in experiment [2] was “Not Active” each time.

Consider `COc1cc(NC(=O)c2ccc(-c3cc4ccccc4oc3=O)cc2)ccc1NC(=O)c1ccccc1Cl`, for which the outcome in [9], in [15], in experiment [17], in experiment [5], in experiment [18] and in experiment [19] was inactive. Further, the result in [10], in experiment [13], in experiment [14] and in experiment [4] was Active. Moreover, the Activity in [11] is on record as over 99%. In addition, the IC50 was 125 µM in experiment [1] (read-out: IC50 (converted)), under 125 µM in experiment [12], under 49.9 µM in experiment [2] (read-out: IC50 (converted)) and under 125 µM in experiment [16]. For the same compound, the inhibition in [3] turned out to be 50%.

With `O=C(NCc1ccccc1)c1ccccc1NS(=O)(=O)c1ccc2c(c1)OCCO2`, the IC50 result in experiment [1] and in experiment [2] was “Not Active” in each case.
